Only some compounds are listed: those with a hit (about 0.89% of all), similar ones and a draw of the others.
MIN6 prolif – MIN6 beta-cell proliferation induction; MIN6 cells proliferation, ATPlite luminescence, 48 h; cells starved in 0.2% serum; 100% = growth in 10% serum; proliferation, % at 10 µM; hit rate 0.29% among 330,000; AID 2380;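 active means compounds whose signal lies at least 3.5 SD above the mean of all wells on their plate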;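 further: 0% = DMSO-treated cells in low-serum medium and 100% = 10% serum control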
NTR1 ag – activates human neurotensin receptor 1. P30989. NTR1-U2OS beta-arrestin-GFP spot imaging, agonist mode. activation, % at 20 µM. hit rate 0.17% among 330,000;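 active means activation at or above 40% of the spot to cytoplasm intensity ratio, with at least 20 cells analyzed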;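 further: 0% = DMSO without peptide and 100% = 100 nM NTR1 peptide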
Target sequence (P30989 whole entry, looked up): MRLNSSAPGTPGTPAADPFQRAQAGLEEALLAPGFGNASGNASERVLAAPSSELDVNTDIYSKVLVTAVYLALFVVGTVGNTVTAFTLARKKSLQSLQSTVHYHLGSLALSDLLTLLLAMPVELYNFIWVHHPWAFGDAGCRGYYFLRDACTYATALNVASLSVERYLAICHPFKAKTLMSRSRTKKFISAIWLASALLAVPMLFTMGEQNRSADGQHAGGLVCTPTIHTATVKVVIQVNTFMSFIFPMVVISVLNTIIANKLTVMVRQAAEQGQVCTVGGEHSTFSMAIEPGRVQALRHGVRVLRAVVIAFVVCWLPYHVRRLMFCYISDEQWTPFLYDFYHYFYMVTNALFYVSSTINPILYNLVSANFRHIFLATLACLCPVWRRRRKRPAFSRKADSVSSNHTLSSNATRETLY
Xi reactivation – reactivates the inactive X chromosome in mouse fibroblasts; XiGFP mouse fibroblasts, % GFP-positive cells imaging, 3 d; cells co-treated with 5-aza-dC sensitizer; scaled so ellipticine positive control = 100%; activation, % at 7.58 µM; hit rate 0.055% among 360,000;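 active means mean normalized replicate activation at least 10% and every replicate at or above 10%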;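 further: 0% = median of on-plate neutral control wells and 100% = ellipticine 6 µM median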
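Assay system: SV40-immortalized XiGFP fibroblast cells, line 68-5-11; buffer or medium: DMEM plus 5-aza-dC sensitizer; compound: one concentration, pinned; timing: compounds 3 days, fix/stain 15 min at room temperature; benchmarks: positive control ellipticine, 6 µM final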
T cell modulator – T cell immune modulation candidate; 2C CD8+ T cell-vesicle binding, flow cytometry; active compounds read low; response (vesicle binding), % at 7 µM; hit rate 0.068% among 330,000;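 active means response, share of CD8 T cells binding vesicles, and their 90th percentile fluorescence all below set limits, cut at about 80% in these data, passing the limit was not always enough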;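 further: values below 100% mean blocked vesicle binding to the CD8+ T cells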
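Read-out – percent CD8+ FL2 mean versus row control · System – murine 2C transgenic CD8+ T lymphocytes · Times – 1.5 h cell–vesicle binding at 37 °C, then 20 min icy labelling · Control set – naked vesicles low, QL9 vesicles with vehicle high · Detection – cytometric PE anti-B7-1 and Alexa647 anti-CD8 signals after 1% paraformaldehyde fixation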
Arr AP2 block – human beta-arrestin and AP2 interaction inhibition; FITC-arrestin peptide / GST-AP2 beads, flow cytometry; AP2 beta2 appendage carries R879A mutation; hit rate 0.31% among 340,000; inhibition, % at 10 µM;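 active means inhibition above a set limit, near 3 SD of compounds lacking own fluorescence, cut at about 54% in these data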;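 further: plate controls were DMSO wells for no effect and 5 µM unlabelled arrestin peptide for full effect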
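System: GST-AP2 R879A bound to glutathione beads, E. coli-expressed. Also added: 50 nM FITC-arrestin peptide. Schedule: compound with beads 12 min RT, then probe 1 h RT. Signal: bead flow cytometry, FITC channel. Read-out basis: percent response.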
V-ATPase pH – yeast V-ATPase proton transport regulation by pHLuorin. S. cerevisiae, pHLuorin cytosolic pH fluorescence. hit rate 0.37% among 350,000. AID 504577. response, % at 10 µM; in the data active means response mostly above about 7.3%, no sharp cut-off; inactive means mostly below about 5.4%; further: actives read high
Arr-AP2 CP1 – blocks beta-arrestin peptide binding to human AP2 | shares compounds with Arr AP2 block | GST-AP2 beads, FITC arrestin peptide binding, flow cytometry; GST-fused beta2-adaptin appendage, R879A mutant | inhibition, % at 10 µM | hit rate 2% among 1,300 | AID 504908;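 active means inhibition above a set limit, roughly 3 SD of non-fluorescent compound noise, cut at about 38% in these data; inactive means inhibition at or below that limit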;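 further: loss of bead fluorescence from 50 nM FITC arrestin peptide bound to appendage; 0% = negative control wells and 100% = excess unlabelled arrestin peptide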
GST-FITC bead – disrupts GST binding to glutathione beads, arrestin-AP2 artifact | AID 588338 | hit rate 2% among 1,300 | GST-fluorescein binding to GSH beads, fluorescence, counter-screen | inhibition, % at 10 µM | shares compounds with Arr AP2 block;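 active means inhibition above 50%, about 3 SD of the inhibition seen with non-fluorescent compounds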;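 further: fluorescein maleimide labelled GST captured on 4 micron glutathione beads; higher means more loss of bead fluorescence from quenching or blocked binding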
V-ATPase pH SP – yeast V-ATPase proton transport regulation; shares compounds with V-ATPase pH; S. cerevisiae pHLuorin cytosolic pH; response, % at 10 µM; hit rate 2% among 980; AID 602197; in the data active means response above about 24%;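 further: plate controls were vehicle wells for no effect and positive control wells for full effect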
* = called active by the depositor; . = no result shown.

SMILES	MIN6 prolif	NTR1 ag	Xi reactivation	T cell modulator	Arr AP2 block	V-ATPase pH	V-ATPase pH SP	others
Cc1cc2cc(CN(CCCN3CCOCC3)C(=O)NC3CCCCC3)c(=O)[nH]c2cc1C	-1	-2	.	805	-1	-4	.	Arr-AP2 CP1=-4;GST-FITC bead=-2
C/C=C/c1cnc2c(c1)C(=O)N([C@@H](C)CO)C[C@@H](C)[C@@H](CN(C)C(=O)C1CC1)O2	.	.	0	.	.	.	.
C[C@@H]1CN([C@@H](C)CO)C(=O)c2ccccc2-c2ccccc2CO[C@H]1CN(C)C(=O)[C@H](C)c1ccccc1	.	.	-1	.	.	.	.
CC(C)C#Cc1ccc2c(c1)O[C@H](CN(C)C)[C@@H](C)CN([C@@H](C)CO)S2(=O)=O	.	.	0	.	.	.	.
CC(=O)Nc1ccc(NC(=O)c2cc([N+](=O)[O-])cc([N+](=O)[O-])c2)cc1	-2	0	0	193	1	3	.
Cc1c(/C=N/NC(=O)c2ccc(O)cc2)c2ccccn2c1C(=O)c1ccc(F)cc1	-6	6	0	302	5	-2	.
C[C@H](CO)N1C[C@H](C)[C@@H](CN(C)C(=O)Nc2ccc(C(F)(F)F)cc2)OCCCC[C@H](C)Oc2ccc(NC(=O)Nc3ccc(F)cc3)cc2C1=O	.	.	0	.	.	.	.
COc1cc(OC)cc(C(=O)Nc2ccc(S(=O)(=O)Nc3ncccn3)cc2)c1	0	0	0	254	55*	0	.	Arr-AP2 CP1=-4;GST-FITC bead=-3
COc1cc2c(cc1OC)CN(C(=S)Nc1ccc(OC(F)F)cc1)CC2	-4	-1	0	216	56*	1	.	Arr-AP2 CP1=0;GST-FITC bead=-3
COc1ccc(/C=C2\CCn3c2nc2cc(C(=O)O)ccc2c3=O)cc1O	-1	3	.	324	1	10*	2
Cc1ccc(NC(=O)CN(C)C(=O)c2cc(C)on2)cc1	1	-1	0	287	2	0	.
COc1ccc(C(=O)C2CCCN(C(=O)C3=CCCC3)C2)cc1OC (centres undefined)	-1	-1	0	243	59*	10*	-7	Arr-AP2 CP1=-10
O=C(NCCCN1CCCC1=O)c1cc(=O)c2ccccc2o1	-4	1	.	514	74*	-4	.	Arr-AP2 CP1=4;GST-FITC bead=1
Cc1ccccc1N(CC(=O)Nc1ccc(F)cc1)S(C)(=O)=O	0	-1	.	225	13	-4	.
CC(c1ccccc1)n1c(Cn2ncc3ccccc3c2=O)n[nH]c1=S (centres undefined)	2	0	0	641	54*	-3	.	Arr-AP2 CP1=-11;GST-FITC bead=-3
Cn1c(=O)n(C)c2cc(N3CCCCC3)c(NC(=O)c3ccccc3)cc21	-4	4	0	454	9	0	.	Arr-AP2 CP1=5;GST-FITC bead=0
O=C(NCc1ccco1)C(=O)NCC(c1ccco1)N1CCOCC1 (centres undefined)	-4	2	0	165	6	19*	-4
O=C(/C=C/c1ccccc1)NCCS(=O)(=O)N1CCN(c2ccccc2)CC1	5	1	0	561	55*	6.5*	1	Arr-AP2 CP1=-4;GST-FITC bead=-9
O=C1OCCC1Sc1nnc(-c2ccccc2)o1 (centres undefined)	3	1	.	110	8	-1	-3
COc1ccc2c3c(n(C)c2c1)[C@H](CO)N(C(C)=O)CC31CCN(Cc2cncnc2)CC1	.	.	0	.	.	.	.
CCN(CC)C(=O)c1cccc(NC(=O)C2=COCCO2)c1	-1	0	0	327	68*	-3	.	Arr-AP2 CP1=-12;GST-FITC bead=-5
O=C(c1ccccc1)N1CC[C@@H]2[C@H](CO)Nc3ccc(C#Cc4cccc(F)c4)cc3[C@@H]21	.	.	0	.	.	.	.
COc1ccc(Cl)cc1NS(=O)(=O)c1cccc(C(=O)NCC2(N(C)C)CCCCC2)c1	-1	0	0	212	39	5	.	Arr-AP2 CP1=4;GST-FITC bead=-2
Cc1cc(NC(=O)c2cc(-c3ccc(C)s3)nc3ccccc23)no1	-2	-1	0	474	103*	-4	.	Arr-AP2 CP1=22;GST-FITC bead=38

Screens from PubChem BioAssay.
